According to ChEMBL document CHEMBL1124707, “N-phenyl-N'-pyridinylureas as anticonvulsant agents” (1990):

The compounds below were run on Mus musculus (assay: The compound was tested for Ataxia(ATAX) by the inverted screen test, after intraperitoneal administration at 120 min). Details: ip, 2 h.
Format: functional

Row | SMILES | ED50
1 | O=C(Nc1ccncc1)Nc1c(Cl)cccc1Cl | 293 mg/kg

These compounds were tested on Rattus norvegicus (assay: The compound was tested for Ataxia(ATAX) by the inverted screen test, after oral administration in rat at 240 min). Details: 4 h.

Row | SMILES | ED50
2 | Cc1cccc(Cl)c1NC(=O)Nc1ccncc1 | 408 mg/kg
3 | O=C1NC(=O)C(c2ccccc2)(c2ccccc2)N1 [PHENYTOIN] | > 300 mg/kg

Species: Rattus norvegicus
Assay: Protective activity was determined against Maximal Electroshock seizures(MES) in rat at 30 min
Format: functional
Details: 0.5 h
Outline: (§1)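 Rats were dosed orally and tested against maximal electroshock, with the test time after dosing given per line. Doses were calculated as free base. ED50 is reported with 95% confidence interval.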

Row | SMILES | ED50
4 | O=C1NC(=O)C(c2ccccc2)(c2ccccc2)N1 [PHENYTOIN] | 30 mg/kg

The compounds below were run on Mus musculus (assay: The compound was tested for Ataxia(ATAX) by the inverted screen test after (ip) administration at 120 min). Details: 2 h.
Format: functional

Row | SMILES | ED50
5 | Cc1cccc(C)c1NC(=O)Nc1ccncc1 | 138 mg/kg

These compounds were tested on Mus musculus (assay: The compound was tested for Ataxia(ATAX) by the inverted screen test, after oral administration in mouse at 60 min). Details: 1 h.
Format: functional
Outline: (§2)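 Mice were dosed orally, with doses calculated as free base. They were placed on an inverted square of wire mesh, and falling off was scored as impairment. Ten mice per dose were tested at the stated time, giving an ED50 with 95% confidence interval.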

Row | SMILES | ED50
6 | Cc1cccc(Cl)c1NC(=O)Nc1ccncc1 | 210 mg/kg

Species: Mus musculus
Assay: Protective activity was determined against Maximal Electroshock seizures(MES) in mouse at 120 min
Format: functional
Details: 2 h
Outline: (§3)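 Male Swiss-Webster mice (25–32 g, fed) were dosed orally, with the compound in water or in a 0.2% (hydroxymethyl)cellulose suspension and doses calculated as free base. Absence of tonic hind-limb extension counted as protection. Ten mice per dose were used, giving an ED50 with 95% confidence interval.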

Row | SMILES | ED50
7 | O=C1NC(=O)C(c2ccccc2)(c2ccccc2)N1 [PHENYTOIN] | 8.3 mg/kg

Species: Mus musculus
Assay: animal or person
Format: functional
Details: 0.5 h, read-out: MED

Row | SMILES | minimal effective dose
8 | CCOC(=O)c1ccc(NC(=O)Nc2ccncc2)cc1 | > 300 mg/kg
9 | O=C(Nc1ccncc1)Nc1ccccc1Br | 100 mg/kg
10 | O=C(Nc1ccncc1)Nc1ccc(I)cc1 | > 300 mg/kg
11 | CN(C)c1ccccc1NC(=O)Nc1ccncc1 | 100 mg/kg
12 | Cc1cccc(Cl)c1NC(=O)Nc1cccnc1 | 100 mg/kg
13 | Cc1cccc(Cl)c1NC(=O)Nc1ccncc1 | 30 mg/kg
14 | O=C(Nc1ccncc1)Nc1c(Cl)cccc1CO | > 300 mg/kg
15 | O=C(Nc1ccncc1)Nc1ccccc1C(=O)O | > 300 mg/kg
16 | O=C(Nc1ccncc1)Nc1ccc(Oc2ccccc2)cc1 | > 300 mg/kg
17 | CC(C)c1ccc(NC(=O)Nc2ccncc2)cc1 | > 300 mg/kg
18 | Cc1cccc(C)c1NC(=O)Nc1cccnc1 | 100 mg/kg
19 | Cc1cc(NC(=O)Nc2c(C)cccc2Cl)ccn1 | 30 mg/kg
20 | O=C(Nc1ccncc1)Nc1ccc(F)cc1 | 300 mg/kg
21 | O=C(Nc1ccncc1)Nc1cccc([N+](=O)[O-])c1 | > 300 mg/kg
22 | O=C(Nc1ccncc1)Nc1cccc(C(F)(F)F)c1 | > 300 mg/kg
23 | Cc1cc(C)c(NC(=O)Nc2ccncc2)c(C)c1 | 30 mg/kg
24 | CC(C)c1ccccc1NC(=O)Nc1ccncc1 | 100 mg/kg
25 | Cc1cccc(C)c1NC(=O)Nc1ccccn1 | 300 mg/kg
26 | CC(=O)c1ccc(NC(=O)Nc2ccncc2)cc1 | > 300 mg/kg

Row | SMILES | minimal effective dose
27 | COc1ccccc1NC(=O)Nc1ccncc1 | 100 mg/kg
28 | CC(C)c1cccc(C(C)C)c1NC(=O)Nc1ccncc1 | > 300 mg/kg
29 | O=C(Nc1ccncc1)Nc1ccccc1[N+](=O)[O-] | 300 mg/kg
30 | O=C(Nc1ccncc1)Nc1ccc([N+](=O)[O-])cc1 | > 300 mg/kg
31 | O=C(Nc1ccccn1)Nc1c(Cl)cccc1Cl | > 300 mg/kg
32 | O=C(Nc1ccncc1)Nc1ccccc1Cl | 100 mg/kg
33 | O=C(Nc1ccncc1)Nc1c(Cl)cccc1C(F)(F)F | 100 mg/kg
34 | Nc1ccccc1NC(=O)Nc1ccncc1 | > 300 mg/kg
35 | Cc1cccc(C)c1NC(=O)Nc1ccncc1 | 30 mg/kg
36 | COc1cc(C)c(NC(=O)Nc2ccncc2)c(C)c1 | > 300 mg/kg
37 | Nc1ccc(NC(=O)Nc2ccncc2)cc1 | > 300 mg/kg
38 | Cc1cc(C)c(NC(=O)Nc2ccncc2)c(Cl)c1 | 100 mg/kg
39 | Cc1cccc(Cl)c1NC(=O)NCc1ccncc1 | > 300 mg/kg
40 | Cc1c(Cl)cccc1NC(=O)Nc1ccncc1 | > 300 mg/kg
41 | CC(C)NC(=O)Nc1ccncc1 | 300 mg/kg
42 | O=C(Nc1ccncc1)Nc1ccccc1F | 100 mg/kg
43 | Cc1cccc(Cl)c1NC(=O)Nc1c(C)cccc1Cl | > 300 mg/kg
44 | O=C(Nc1ccncc1)Nc1ccccc1O | > 300 mg/kg
45 | O=C(Nc1cccnc1)Nc1c(Cl)cccc1Cl | > 300 mg/kg

Row | SMILES | minimal effective dose
46 | CCOC(=O)c1ccccc1NC(=O)Nc1ccncc1 | 300 mg/kg
47 | O=C(Nc1ccncc1)Nc1ccccc1OCc1ccccc1 | > 300 mg/kg
48 | Cc1ccccc1NC(=O)Nc1ccncc1 | 100 mg/kg
49 | O=C(Nc1ccncc1)Nc1c(Cl)cccc1Cl | 100 mg/kg
50 | N#Cc1ccccc1NC(=O)Nc1ccncc1 | > 300 mg/kg
51 | O=C(Nc1ccccc1)Nc1ccncc1 | 100 mg/kg
52 | Cc1ccc(NC(=O)Nc2ccncc2)c(C)c1 | > 300 mg/kg
53 | Cc1cccc(NC(=O)Nc2ccncc2)c1 | > 300 mg/kg
54 | Cc1cccc(C)c1NC(=O)Nc1ccc([N+](=O)[O-])cc1 | > 300 mg/kg
55 | CCc1cccc(CC)c1NC(=O)Nc1ccncc1 | 30 mg/kg
56 | Cc1cccc(Cl)c1NC(=O)Nc1ccccn1 | 100 mg/kg
57 | O=C(Nc1ccncc1)Nc1c(Cl)cc(Cl)cc1Cl | 300 mg/kg
58 | O=C(Nc1ccncc1)Nc1ccccc1C(F)(F)F | 100 mg/kg
59 | Cc1cccc(C)c1NC(=O)N1CCN(C)CC1 | 100 mg/kg
60 | O=C(Nc1ccncc1)Nc1ccc(Cl)cc1Cl | > 300 mg/kg
61 | Cc1cccc(Cl)c1NC(N)=O | 100 mg/kg
62 | Cc1ccc(NC(=O)Nc2ccncc2)cc1 | > 300 mg/kg
63 | O=C(Nc1ccncc1)Nc1ccc(Cl)cc1 | > 300 mg/kg

Species: Mus musculus
Assay: not given
Format: functional
Details: not given

Row | SMILES | MAD
64 | CCOC(=O)c1ccc(NC(=O)Nc2ccncc2)cc1 | >300 mg/kg
65 | O=C(Nc1ccncc1)Nc1ccccc1Br | >300 mg/kg
66 | O=C(Nc1ccncc1)Nc1ccc(I)cc1 | >300 mg/kg
67 | CN(C)c1ccccc1NC(=O)Nc1ccncc1 | 100 mg/kg
68 | Cc1cccc(Cl)c1NC(=O)Nc1cccnc1 | 300 mg/kg
69 | Cc1cccc(Cl)c1NC(=O)Nc1ccncc1 | 300 mg/kg
70 | O=C(Nc1ccncc1)Nc1c(Cl)cccc1CO | 300 mg/kg
71 | O=C(Nc1ccncc1)Nc1ccccc1C(=O)O | >300 mg/kg
72 | O=C(Nc1ccncc1)Nc1ccc(Oc2ccccc2)cc1 | >300 mg/kg
73 | CC(C)c1ccc(NC(=O)Nc2ccncc2)cc1 | >300 mg/kg
74 | Cc1cccc(C)c1NC(=O)Nc1cccnc1 | 300 mg/kg
75 | Cc1cc(NC(=O)Nc2c(C)cccc2Cl)ccn1 | 100 mg/kg
76 | O=C(Nc1ccncc1)Nc1ccc(F)cc1 | 300 mg/kg
77 | O=C(Nc1ccncc1)Nc1cccc([N+](=O)[O-])c1 | >300 mg/kg
78 | O=C(Nc1ccncc1)Nc1cccc(C(F)(F)F)c1 | >300 mg/kg
79 | Cc1cc(C)c(NC(=O)Nc2ccncc2)c(C)c1 | 300 mg/kg
80 | CC(C)c1ccccc1NC(=O)Nc1ccncc1 | 300 mg/kg
81 | Cc1cccc(C)c1NC(=O)Nc1ccccn1 | >300 mg/kg
82 | CC(=O)c1ccc(NC(=O)Nc2ccncc2)cc1 | >300 mg/kg

Row | SMILES | MAD
83 | COc1ccccc1NC(=O)Nc1ccncc1 | >300 mg/kg
84 | CC(C)c1cccc(C(C)C)c1NC(=O)Nc1ccncc1 | >300 mg/kg
85 | O=C(Nc1ccncc1)Nc1ccccc1[N+](=O)[O-] | >300 mg/kg
86 | O=C(Nc1ccncc1)Nc1ccc([N+](=O)[O-])cc1 | >300 mg/kg
87 | O=C(Nc1ccccn1)Nc1c(Cl)cccc1Cl | 100 mg/kg
88 | O=C(Nc1ccncc1)Nc1ccccc1Cl | >300 mg/kg
89 | O=C(Nc1ccncc1)Nc1c(Cl)cccc1C(F)(F)F | 300 mg/kg
90 | Nc1ccccc1NC(=O)Nc1ccncc1 | >300 mg/kg
91 | Cc1cccc(C)c1NC(=O)Nc1ccncc1 | 100 mg/kg
92 | COc1cc(C)c(NC(=O)Nc2ccncc2)c(C)c1 | >300 mg/kg
93 | Nc1ccc(NC(=O)Nc2ccncc2)cc1 | 300 mg/kg
94 | Cc1cc(C)c(NC(=O)Nc2ccncc2)c(Cl)c1 | >300 mg/kg
95 | Cc1cccc(Cl)c1NC(=O)NCc1ccncc1 | >300 mg/kg
96 | Cc1c(Cl)cccc1NC(=O)Nc1ccncc1 | >300 mg/kg
97 | CC(C)NC(=O)Nc1ccncc1 | 300 mg/kg
98 | O=C(Nc1ccncc1)Nc1ccccc1F | 100 mg/kg
99 | Cc1cccc(Cl)c1NC(=O)Nc1c(C)cccc1Cl | >300 mg/kg
100 | O=C(Nc1ccncc1)Nc1ccccc1O | >300 mg/kg
101 | O=C(Nc1cccnc1)Nc1c(Cl)cccc1Cl | 300 mg/kg

Row | SMILES | MAD
102 | CCOC(=O)c1ccccc1NC(=O)Nc1ccncc1 | >300 mg/kg
103 | O=C(Nc1ccncc1)Nc1ccccc1OCc1ccccc1 | 30 mg/kg
104 | Cc1ccccc1NC(=O)Nc1ccncc1 | >300 mg/kg
105 | O=C(Nc1ccncc1)Nc1c(Cl)cccc1Cl | >300 mg/kg
106 | N#Cc1ccccc1NC(=O)Nc1ccncc1 | 100 mg/kg
107 | O=C(Nc1ccccc1)Nc1ccncc1 | 300 mg/kg
108 | Cc1ccc(NC(=O)Nc2ccncc2)c(C)c1 | >300 mg/kg
109 | Cc1cccc(NC(=O)Nc2ccncc2)c1 | >300 mg/kg
110 | Cc1cccc(C)c1NC(=O)Nc1ccc([N+](=O)[O-])cc1 | >300 mg/kg
111 | CCc1cccc(CC)c1NC(=O)Nc1ccncc1 | 100 mg/kg
112 | Cc1cccc(Cl)c1NC(=O)Nc1ccccn1 | >300 mg/kg
113 | O=C(Nc1ccncc1)Nc1c(Cl)cc(Cl)cc1Cl | 300 mg/kg
114 | O=C(Nc1ccncc1)Nc1ccccc1C(F)(F)F | 300 mg/kg
115 | Cc1cccc(C)c1NC(=O)N1CCN(C)CC1 | 300 mg/kg
116 | O=C(Nc1ccncc1)Nc1ccc(Cl)cc1Cl | >300 mg/kg
117 | Cc1cccc(Cl)c1NC(N)=O | 300 mg/kg
118 | Cc1ccc(NC(=O)Nc2ccncc2)cc1 | 100 mg/kg
119 | O=C(Nc1ccncc1)Nc1ccc(Cl)cc1 | >300 mg/kg

Species: Mus musculus
Assay: Protective activity against Maximal Electroshock seizures(MES) in mice was determined at 90 min
Format: functional
Details: 1.5 h

Row | SMILES | ED50
120 | Cc1cccc(C)c1NC(=O)Nc1ccncc1 | 21 mg/kg

Species: Mus musculus
Assay: Protective activity against Maximal Electroshock seizures(MES) at 60 min was determined
Format: functional
Details: 1 h

Row | SMILES | ED50
121 | O=C(Nc1ccncc1)Nc1c(Cl)cccc1Cl | 30 mg/kg

Species: Mus musculus
Assay: Protective activity was determined against Maximal Electroshock seizures(MES) in mouse at 30 min
Format: functional
Details: 0.5 h
Outline: as §3

Row | SMILES | ED50
122 | Cc1cccc(Cl)c1NC(=O)Nc1ccncc1 | 14 mg/kg

The compounds below were run on Mus musculus (assay: The compound was tested for Ataxia(ATAX) by the inverted screen test, after oral administration in mouse at 120 min). Details: 2 h.
Format: functional
Outline: as §2

Row | SMILES | ED50
123 | O=C1NC(=O)C(c2ccccc2)(c2ccccc2)N1 [PHENYTOIN] | 78 mg/kg

Species: Rattus norvegicus
Assay: Protective activity was determined against Maximal Electroshock seizures(MES) in rat at 60 min
Format: functional
Details: 1 h
Outline: as §1

Row | SMILES | ED50
124 | Cc1cccc(Cl)c1NC(=O)Nc1ccncc1 | 9.2 mg/kg

These compounds were tested on Mus musculus (assay: The compound was tested for Ataxia(ATAX) by the inverted screen test, after intraperitoneal administration at 120 min in mice). Details: ip, 2 h.
Format: functional

Row | SMILES | ED50
125 | Cc1cccc(Cl)c1NC(=O)Nc1ccncc1 | 251 mg/kg

Species: Mus musculus
Assay: The compound was tested for protective activity against Maximal Electroshock seizures(MES) at 60 min in mice
Format: functional
Details: 1 h

Row | SMILES | ED50
126 | Cc1cccc(Cl)c1NC(=O)Nc1ccncc1 | 46 mg/kg
